# An excerpt weighted towards active compounds, which were near 2.3% of everything screened.
# MT1-MMP act inh: MT1-MMP (human) activation inhibition | hit rate 0.061% among 360,000 | HT1080 RFP-PRO-GFP cells, GFP/RFP ratio fluorescence, overnight; percent of plate control window, DMSO zero | P50281 | GFP/RFP ratio change, % at 20 µM | AID 651647;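 active = GFP/RFP ratio change of at least 30% with cell ATP level not reduced by more than half and red fluorescence within 50% of control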
#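 Material: RFP-PRO-GFP reporter HT1080 cells. Dosing: single-point 20 µM compound, 1% DMSO. Controls: DMSO and RFP-L50D-GFP cell wells. Timing: cells overnight before dosing, compound overnight, 37 °C, 5% CO2. Measure: GFP/RFP fluorescence ratio.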
# Rpn11 inh: inhibitors of human proteasome Rpn11; human 26S proteasome, Ub4-pepOG fluorescence polarization; 20S core pre-blocked with epoxomicin; AID 588493; hit rate 0.59% among 360,000; O00487; inhibition, % at 20 µM;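 active = inhibition at 20 µM, scaled to each plate's controls, above about 33%, limit read from the data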
# DNMT1 inh: inhibitors of human DNMT1 | P26358 | DNMT1 molecular beacon, Hinp1I cleavage, fluorescence | inhibition (reported as % activation of signal), % at 10 µM | hit rate 0.83% among 360,000 | AID 588458; in the data active = inhibition above about 50%
# SUMO1 PPI mod: SUMO1-SIM interaction modulation | P63165 | SUMO1 binding to a labelled peptide, TR-FRET, 1 h | inhibition, % at 20 µM | hit rate 0.33% among 360,000; in the data active = inhibition above about 37%
# Target sequence (P63165 whole entry, looked up): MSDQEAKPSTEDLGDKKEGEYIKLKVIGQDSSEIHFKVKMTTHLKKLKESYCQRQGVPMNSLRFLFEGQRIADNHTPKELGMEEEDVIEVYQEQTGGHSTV
# CSN deneddyl inh: CSN deneddylation inhibition; Purified CSN, SCF-Nedd8-OG deneddylation, fluorescence polarization; inhibition, % at 12.5 µM; hit rate 0.38% among 360,000; AID 651999;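 active = pattern-corrected inhibition above about 35%, with an unprinted fluorescence ratio check between 0.5 and 1.5, limit read from the data, passing the limit was not always enough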;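 note: 0% = enzyme with substrate and 100% = substrate without enzyme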
# Target sequence (Q92905 whole entry, looked up, one chain of several): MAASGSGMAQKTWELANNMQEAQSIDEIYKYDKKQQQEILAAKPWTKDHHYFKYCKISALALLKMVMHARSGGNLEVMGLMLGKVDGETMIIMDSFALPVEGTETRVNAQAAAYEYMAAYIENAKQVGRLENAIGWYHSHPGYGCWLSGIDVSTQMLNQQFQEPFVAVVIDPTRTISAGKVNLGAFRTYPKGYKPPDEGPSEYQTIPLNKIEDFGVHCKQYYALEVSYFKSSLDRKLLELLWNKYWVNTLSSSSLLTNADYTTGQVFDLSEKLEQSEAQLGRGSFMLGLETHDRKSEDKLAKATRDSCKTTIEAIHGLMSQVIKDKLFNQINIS
#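 Test system: Human Csn5 produced in HEK293T cells | Compound: 12.5 µM single point | Times: 90 min, room temperature | Signal: Fluorescence polarization readout | Read-out basis: % inhibition of substrate cleavage by Csn5 | Controls: no-enzyme wells high, enzyme-with-substrate wells low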
# SKN-1 inh: C. elegans SKN-1 inhibition; inhibition, % at 21.8 µM; C. elegans VP596 Pgst-4::GFP/RFP ratio, acrylamide-induced, 24 h; AID 624304; hit rate 0.49% among 360,000;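 active = interference check ratio from 0.5 to 1.5 plus GFP to RFP signal ratio inhibition reaching or exceeding a fixed threshold, cut at about 30% in these data, passing the limit was not always enough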
# Rpn11 inh conf: Rpn11 inhibition confirmation, single concentration | shares compounds with Rpn11 inh | purified human 26S proteasome, Ub4-pepOG fluorescence polarization; proteasome pretreated with epoxomicin | inhibition, % at 20 µM | hit rate 29% among 1,900 | AID 602318
# MMP-2 inh: MMP-2 (human) inhibition counter-screen; shares compounds with Rpn11 inh; recombinant MMP-2, FRET peptide cleavage fluorescence; inhibition, % at 20 µM; hit rate 4% among 1,900; AID 602330;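 note: human MMP-2 activated beforehand with APMA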
# Thrombin FP: blocks bovine thrombin, flagging nonselective RPN11 hits; bovine thrombin cleavage of Ub4-pepOG, fluorescence polarization; inhibition, % at 20 µM; AID 602333; hit rate 13% among 1,900; shares compounds with Rpn11 inh;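 active = mean inhibition at least 40% at 20 µM, or signal 3 deviations below plate average, so some actives read negative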;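 note: plate controls were thrombin with DMSO for no effect and buffer wells lacking thrombin for full effect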
# * = called active by the depositor; nt = not tested or not shown; + = active, no number. Cut-off read from the data, not from the text of the source, unless noted: active = inhibition above about 40%; inactive = the rest.
SMILES,MT1-MMP act inh,Rpn11 inh,DNMT1 inh,SUMO1 PPI mod,CSN deneddyl inh,SKN-1 inh,Rpn11 inh conf,MMP-2 inh,Thrombin FP
Cc1ccc(CNC(=O)c2cc3c(=O)n4ccccc4nc3n(Cc3ccco3)c2=N)cc1,-6,20,21,-7,14,-16,nt,nt,nt
COC(=O)[C@]12CCCCC=C1N(Cc1cccc3ccccc13)C(=O)[C@H](CC(=O)N1CCN(C(=O)C3CC3)CC1)C2,0,nt,nt,4,2,1,nt,nt,nt
Cc1c(N=C2Nc3cccc4cccc2c34)c(=O)n(-c2ccccc2)n1C,-24,nt,-9,-6,19,3,-10,-38,+
O=C(Cc1cccs1)N(Cc1cccs1)C1(C(=O)NC2CCCC2)CCCCC1,-12,136*,-1,3,-3,-2,2,-6,6
COc1cc(/C=N/NC(=O)c2ccc(O)cc2)ccc1OCC(=O)Nc1cccc([N+](=O)[O-])c1,6,116*,4,93*,16,-8,9,-18,-3
Cc1ccccc1C1N=C2Oc3ccccc3C=C2C(=O)N1 (stereo not drawn),-1,-2,4,-21,2,3,nt,nt,nt
O=C(O)CC/C(=N\NC(=O)c1ccccc1)c1cccs1,3,2,-4,2,8,-1,nt,nt,nt
N/C(=N\OC(=O)Cc1cccs1)c1ccccc1,-5,11,-6,-11,4,12,nt,nt,nt
CCCCN(C)c1c(C)nc2ccc(C(=O)NCCCn3ccnc3)cn12,-2,-1,-3,-3,-3,18,nt,nt,nt
CCCNC(=O)C1(C)CCCN(C(=O)COc2ccc(Cl)cc2Cl)C1 (stereo not drawn),5,8,4,0,-2,9,nt,nt,nt
COc1ccc(/C=C2/Sc3ccc(C(=O)NCCN4CCCCCC4)cc3NC2=O)cc1,6,70*,40,-6,10,-5,8,-40,-2
CCS(=O)(=O)N1N=C(c2cccs2)CC1c1cc2cc(C)ccc2nc1Cl (stereo not drawn),-29,64*,14,-9,10,-3,34,-9,24
CCN1CCc2c(sc(NC(=O)c3ccc(S(=O)(=O)N(CC)c4ccccc4)cc3)c2C(N)=O)C1,-45,58*,1,-14,11,3,76*,-246,11
COc1ccc(-c2cc(C(=O)Nc3cc(Br)ccc3O)no2)cc1,4,55*,57*,-1,6,-1,17,-19,-2
CCOc1ccc(N(CC(=O)NC2CCCCC2)C(=O)CCC(=O)Nc2nc(C)cs2)cc1,-7,130*,2,8,-1,-3,8,-30,-4
Cn1c(=O)c2c(nc(Oc3ccc4c(c3)OCO4)n2Cc2ccc(F)cc2)n(C)c1=O,3,+,7,6,-1,13,2,-25,4
COC(=O)c1ccc(CSc2nc(N)cc(N)n2)cc1,4,-3,-5,-3,-1,14,nt,nt,nt
CC(NC(=O)C1CCN(C(=O)c2cccs2)CC1)c1ccc(S(N)(=O)=O)cc1 (stereo not drawn),2,67*,-132,-139,101*,3,63*,-117,-8
O=C1c2ccccc2S(=O)(=O)c2cc(N3CCOCC3)ccc21,-38,48*,-1,-49,13,0,44*,25,9
CCN(CC)C(=O)CSc1nc2c(sc(=S)n2-c2ccccc2OC)c(=O)n1-c1ccccc1,-8,41*,-2,-7,5,-10,2,10,17
COC(=O)[C@@]12C[C@@H](CC(=O)NCCc3ccccc3OC)C(=O)N(Cc3ccccc3)C1=CCC(C)(C)C2,-13,nt,nt,4,0,8,nt,nt,nt
O=C(Cn1nnc(-c2ccccc2)n1)N=Nc1c(O)[nH]c2ccccc12,-2,64*,14,-7,8,-9,-5,15,-19
COc1ccc2nc(C)cc(SCC(=O)N/N=C/c3c(OC)ccc4ccccc34)c2c1,-4,51*,47,4,44*,0,10,-43,6
COc1ccc(-n2nnc3c(=O)n(CC(=O)Nc4ccc5c(c4)OCCO5)cnc32)cc1OC,-1,44*,-4,19,9,17,17,-25,7
COC(=O)[C@]12CCCCC=C1N(CCC1=CCCCC1)C(=O)[C@H](CC(=O)N1CCCC1)C2,0,nt,nt,0,2,6,nt,nt,nt
SMILES,MT1-MMP act inh,Rpn11 inh,DNMT1 inh,SUMO1 PPI mod,CSN deneddyl inh,SKN-1 inh,Rpn11 inh conf,MMP-2 inh,Thrombin FP
CCOc1ccc(CN(C)C(=O)c2cccc(S(=O)(=O)Nc3ccccc3OC)c2)cc1OC,-1,9,3,3,-2,18,nt,nt,nt
CC1(C(=O)N2CCCCC2)CCN1C(=O)c1ccccc1CCc1ccccc1 (stereo not drawn),-3,-9,-2,4,-1,1,nt,nt,nt
O=C(NC1CCCC1)C1C(c2ccc(C(F)(F)F)cc2)=Nc2ccccc2N1C(=O)c1cccc2ccccc12 (stereo not drawn),-26,nt,nt,-7,-1,11,nt,nt,nt
Cc1ccc(OCc2ccc(C(=O)Nc3ccc(C(N)=O)cc3)o2)c([N+](=O)[O-])c1,0,134*,2,4,22,-8,13,-36,7
COC(=O)C1=C(O)/C(=C\c2ccc(O)c(OC)c2)N=C1C,2,60*,2,-30,18,8,20,6,12
CCS(=O)(=O)C1=NN2C(=N)/C(=C\c3ccc(OC(=O)c4ccco4)c(OC)c3)C(=O)N=C2S1,-60,46*,4,3,22,4,22,-4,19
S=C(Nc1cc(Cl)ccc1Oc1ccccc1)N1CCN(c2ccccn2)CC1,2,36*,0,6,-1,14,-8,47*,-3
Cn1c(=O)c2cc(NC(=S)NCc3ccccc3F)ccc2n1Cc1cccc(C(F)(F)F)c1,-4,-2,-12,-1,-6,-1,nt,nt,nt
O=C(Nc1ccc(Cl)cc1)N[C@@H]1CC[C@H](CCNS(=O)(=O)c2ccccc2F)O[C@@H]1CO,5,nt,nt,1,-7,-1,nt,nt,nt
O=C(C[C@H]1C[C@H](C(=O)N2CCCCC2)[C@@]2(CCc3ccccc3)c3[nH]c4cc(-c5ccco5)ccc4c3CCN2C1=O)NCc1cccc(C(F)(F)F)c1,-10,61*,-5,0,18,13,11,5,-30
CCOC(=O)c1[nH]c(C)c(C(=O)OCC(=O)N2CCc3ccccc32)c1C,2,7,-4,6,-9,-4,nt,nt,nt

# High-throughput results from PubChem.
